Laboratory results taken from ChEMBL document CHEMBL2375318, “Design, synthesis and antimicrobial activity of novel benzothiazole analogs” (Eur J Med Chem, 2013).
Values after ≈ are worked out from the molar mass of the structure shown.

Columns and labels:
Aspergillus fumigatus = test: Antimicrobial activity against Aspergillus fumigatus clinical isolate after 18 to 24 hrs by micro-dilution method; format: functional
In short: (§1)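 Broth micro-dilution MIC, fungi. Fresh broth cultures were made in normal saline. Compounds were serially diluted in microtiter plates across 8 concentrations, 100 down to 0.78. Standardized inoculum was 1–2 × 10^7 cfu/ml. Medium was Sabouraud dextrose pH 7.3 ± 0.2. Plates were incubated aerobically at 37 °C for 18–24 h. MIC is the lowest concentration with no visible growth or turbidity versus control. Fluconazole was the reference.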

Aspergillus niger = test: Antimicrobial activity against Aspergillus niger clinical isolate after 18 to 24 hrs by micro-dilution method; format: functional; in short: as §1
Cryptococcus neoformans = test: Antifungal activity against Cryptococcus neoformans clinical isolate after 18 to 24 hrs by micro-dilution method; format: functional; in short: as §1
Pichia kudriavzevii = test: Antifungal activity against Candida krusei ATCC 6258 after 18 to 24 hrs by micro-dilution method; format: functional; in short: as §1
Candida albicans [1] = test: Antifungal activity against Candida albicans ATCC 90028 after 18 to 24 hrs by micro-dilution metho; format: functional; in short: as §1
Candida albicans [2] = test: Antifungal activity against Candida albicans clinical isolate after 18 to 24 hrs by micro-dilution method; format: functional; in short: as §1
Candida tropicalis = test: Antifungal activity against Candida tropicalis ATCC 750 after 18 to 24 hrs by micro-dilution method; format: functional; in short: as §1
Shigella boydii = test: Antimicrobial activity against Shigella boydii clinical isolate after 18 to 24 hrs by micro-dilution method; format: functional
[3] = Cytotoxicity against human RBC assessed as hemolytic activity at 100 uM after 1 hr by spectophotometry; format: cell-based, Erythrocyte; conditions: red blood cells (RBC), read-out: Activity
In short: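 Hemolysis, fresh human blood. RBCs were washed three times in PBS (spun 3000 rpm, 7 min, room temperature) and adjusted to 5×10^8 cells/ml. Cell suspension was added to buffer holding 100 μM compound in 1% v/v DMSO/PBS. Controls were 1% DMSO/PBS and sterile water. Samples were shaken at 37 °C for 1 h, spun at 1300 rpm for 5 min, and supernatant absorbance read at 540 nm.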

Pseudomonas aeruginosa = test: Antimicrobial activity against Pseudomonas aeruginosa ATCC 27893 after 18 to 24 hrs by micro-dilution method; format: functional
Klebsiella pneumoniae = test: Antimicrobial activity against Klebsiella pneumoniae clinical isolate after 18 to 24 hrs by micro-dilution method; format: functional
Escherichia coli = test: Antimicrobial activity against Escherichia coli ATCC 35218 after 18 to 24 hrs by micro-dilution method; format: functional
Salmonella typhi = test: Antimicrobial activity against Salmonella typhi MTCC 3216 after 18 to 24 hrs by micro-dilution method; format: functional, Salmonella enterica subsp. enterica serovar Typhi; conditions: Salmonella enterica
In short: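 Broth microdilution with twofold serial dilutions from 100 down to 0.78, eight concentrations. Fresh cultures were made up in normal saline, and 0.1 ml of standardized inoculum (1–2 × 10^7 cfu/ml) was added per well. Plates were incubated aerobically at 37 °C for 18–24 h on Mueller-Hinton agar/Luria broth. MIC was the lowest concentration with no visible turbidity compared with the control.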

Enterococcus faecalis = test: Antimicrobial activity against Enterococcus faecalis clinical isolate after 18 to 24 hrs by micro-dilution method; format: functional
Staphylococcus aureus = test: Antimicrobial activity against Staphylococcus aureus ATCC 25323 after 18 to 24 hrs by micro-dilution method; format: functional

Fc1ccc(-n2cc(CN(Cc3cn(-c4ccc(F)cc4F)nn3)c3nc4ccccc4s3)nn2)c(F)c1
MIC (Aspergillus fumigatus): > 100 µg/mL
MIC (Aspergillus niger): > 100 µg/mL
MIC (Cryptococcus neoformans): > 100 µg/mL
MIC (Pichia kudriavzevii): > 100 µg/mL
MIC (Candida albicans [1]): > 100 µg/mL
MIC (Candida albicans [2]): > 100 µg/mL
MIC (Candida tropicalis): > 100 µg/mL
MIC (Shigella boydii): 100 µg/mL (≈ 186 µM)
hemolysis at 1 h, 100 µM [3]: 2.47%
MIC (Pseudomonas aeruginosa): 3.12 µg/mL (≈ 5.82 µM)
MIC (Klebsiella pneumoniae): 3.12 µg/mL (≈ 5.82 µM)
MIC (Escherichia coli): 3.12 µg/mL (≈ 5.82 µM)
MIC (Salmonella typhi): 3.12 µg/mL (≈ 5.82 µM)
MIC (Enterococcus faecalis): 3.12 µg/mL (≈ 5.82 µM)
MIC (Staphylococcus aureus): 3.12 µg/mL (≈ 5.82 µM)

Cc1cc(F)ccc1-n1cc(CN(Cc2cn(-c3ccc(F)cc3C)nn2)c2nc3ccccc3s2)nn1
MIC (Aspergillus fumigatus): > 100 µg/mL
MIC (Aspergillus niger): > 100 µg/mL
MIC (Cryptococcus neoformans): > 100 µg/mL
MIC (Pichia kudriavzevii): > 100 µg/mL
MIC (Candida albicans [1]): > 100 µg/mL
MIC (Candida albicans [2]): > 100 µg/mL
MIC (Candida tropicalis): > 100 µg/mL
MIC (Shigella boydii): > 100 µg/mL
hemolysis at 1 h, 100 µM [3]: 29.8%
MIC (Pseudomonas aeruginosa): > 100 µg/mL
MIC (Klebsiella pneumoniae): > 100 µg/mL
MIC (Escherichia coli): 50 µg/mL (≈ 94.6 µM)
MIC (Salmonella typhi): > 100 µg/mL
MIC (Enterococcus faecalis): > 100 µg/mL
MIC (Staphylococcus aureus): > 100 µg/mL

Clc1ccccc1-n1cc(CN(Cc2cn(-c3ccccc3Cl)nn2)c2nc3ccccc3s2)nn1
MIC (Aspergillus fumigatus): > 100 µg/mL
MIC (Aspergillus niger): > 100 µg/mL
MIC (Cryptococcus neoformans): > 100 µg/mL
MIC (Pichia kudriavzevii): > 100 µg/mL
MIC (Candida albicans [1]): > 100 µg/mL
MIC (Candida albicans [2]): > 100 µg/mL
MIC (Candida tropicalis): > 100 µg/mL
MIC (Shigella boydii): > 100 µg/mL
hemolysis at 1 h, 100 µM [3]: 19.5%
MIC (Pseudomonas aeruginosa): 12.5 µg/mL (≈ 23.4 µM)
MIC (Klebsiella pneumoniae): 50 µg/mL (≈ 93.7 µM)
MIC (Escherichia coli): 12.5 µg/mL (≈ 23.4 µM)
MIC (Salmonella typhi): 6.25 µg/mL (≈ 11.7 µM)
MIC (Enterococcus faecalis): 6.25 µg/mL (≈ 11.7 µM)
MIC (Staphylococcus aureus): 25 µg/mL (≈ 46.9 µM)
